# Compounds with a hit are over-represented: about 2.1% of the library has one in this group of screens.
# aSyn UTR inh: 5' untranslated region of α-synuclein, MLPCN primary screen; alpha-synuclein 5'UTR reporter, inhibitor activity; inhibition, % (tested at 7.5 µM); AID 1813; 300,000 compounds, 0.82% hits; in the data active = inhibition above about 60%;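 also: H4 neuroglioblastoma cells stably carrying SNCA 5'UTR luciferase fusion; 0% = DMSO wells and 100% = positive control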
# EBV LMP1 NFkB: inhibitors of Epstein-Barr LMP1-induced NF-kappaB reporter; 350,000 compounds, 0.69% hits; inhibition, % at 12.5 µM; LMP1-induced NF-kappaB luciferase reporter cells, luminescence; AID 504558; in the data active = inhibition above about 41%;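 also: 0% = neutral control wells and 100% = reference inhibitor control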
# Shn3 inh set2: Schnurri-3 reporter inhibition in Clone20 osteoblasts; inhibition, % at 12.5 µM; 360,000 compounds, 0.52% hits; AID 588674; Clone20 osteoblast Shn3 3'UTR firefly luciferase, 24 h;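 active = mean inhibition of at least 75% with every replicate also reaching 75%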;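 also: 0% = median of neutral control wells and 100% = pilot-screen positive control compound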
# FN deposition inh: fibronectin deposition inhibition; AID 743247; inhibition, % at 12.6 µM; 350,000 compounds, 0.086% hits; AH1F fibroblasts, Alexa488-fibronectin deposition fluorescence, overnight;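 active = mean inhibition across replicates of 30% or more, regardless of how many single replicates reach that level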;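 also: positive control wells lacked labelled fibronectin entirely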
#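 Material: AH1F fibroblasts assembling fluorescent fibronectin matrix; amount: 10000 AH1F cells/well; medium: DMEM, 2% serum; reagent: Alexa488-fibronectin, 24 nM final in well; dosing: single compound dose, delivered by pin transfer; incubation: 1 h adhesion, overnight exposure; detection: fluorescence after three HBSS washes, excitation 485 nm, emission 525 nm; measure: fibronectin deposition inhibition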
# EWS-Fli inh: blocks EWS/Fli oncoprotein-driven transcription | AID 651661 | A673 NR0B1-luciferase reporter, viability-normalised | 350,000 compounds, 0.67% hits | inhibition, % at 12.6 µM;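 active = mean inhibition of at least 50% after viability correction, with every replicate also passing that limit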;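 also: firefly luciferase signal divided by Alamar Blue viability fluorescence both relative to DMSO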
# PAX8 reporter: lowers PAX8-driven luciferase in RMG-I cells | inhibition, % at 12.6 µM | 360,000 compounds, 1.2% hits | RMG-I TPO-luciferase reporter, SteadyGlo, 24 h;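 active = mean replicate inhibition at least 60% with every replicate also reaching 60%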;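 also: luciferase light reporting Pax8 driven TPO promoter activity; plate controls were median of neutral control wells for no effect and mitoxantrone controls for full effect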
# * hit, by the source's call; ? = inconclusive; . = not tested or not shown; ! = a repeat was not active.
SMILES,aSyn UTR inh,EBV LMP1 NFkB,Shn3 inh set2,FN deposition inh,EWS-Fli inh,PAX8 reporter
O=C1c2ccccc2C(Nc2cccnc2)N1Cc1ccccc1 (stereo unspecified),-21.8,81.9*,7.6,7.4,-1.1,4.5
C[C@H](CO)N1C[C@H](C)[C@@H](CN(C)C(=O)Cc2ccccc2)OCCCC[C@H](C)Oc2ccc(NC(=O)Nc3ccc(C(F)(F)F)cc3)cc2C1=O,.,.,.,.,10.7,87.0*
COc1ccc(CN(C)C[C@H]2OCCCC[C@@H](C)Oc3ccc(NC(=O)Nc4cccc5ccccc45)cc3C(=O)N([C@H](C)CO)C[C@H]2C)cc1,.,.,.,.,71.8*,21.9
O=C(CN1C(=O)c2ccccc2S1(=O)=O)c1ccccc1F,82.3*,45.1*,47.6,3.8,.,32.9
C[C@@H]1CN([C@H](C)CO)C(=O)c2cc(NC(=O)Nc3ccc(C(F)(F)F)cc3)ccc2O[C@@H](C)CCCCO[C@@H]1CN(C)Cc1ccccc1,.,.,.,-3.4,25.1,109.3*
NC1(C#Cc2ccc3c(=O)c4ccccc4sc3c2)CCCCC1,.,8.3,-30.9,-5.7,5.0,-72.3
CCC(=O)Nc1ccc2c(c1)C(=O)N(C)C[C@@H](OC)[C@H](C)CN(C(=O)c1ccncc1)[C@@H](C)CO2,.,.,.,3.2,-10.0,-6.5
O=C(Nc1nc(-c2ccccn2)cs1)c1cc(Cl)ccc1[N+](=O)[O-],115.9*,?,97.0*,7.9,-2.8,80.5*
Cc1cc(C)n(-c2nc3ccccc3c(=O)n2OCC(=O)N(C)C)n1,4.6,5.3,-8.8,.,.,.
Cc1nc(C)c(C(=O)N/N=C/c2cc(Br)ccc2O)s1,21.9,20.8,.,-2.6,20.9,66.7*
Cc1ccc(S(=O)(=O)N[C@@H]2CC[C@@H](CC(=O)NCCc3ccncc3)O[C@H]2CO)cc1,.,.,.,.,-5.4,-10.7
CCOC(=O)Nc1ccc2c(c1)N(C(=O)CCN(CC)CC)c1ccccc1S2=O (stereo unspecified),-20.2,3.2,1.2,-0.8,6.0,108.6*
Cc1cccc(NCc2ccc(O)c3ncccc23)c1,54.0,8.1,64.7,-3.2,15.2,78.8*
CC(Oc1ccc(Cl)cc1Cl)c1nc(-c2ccc(NC(=O)c3ccncc3)cc2)no1 (stereo unspecified),-5.7,-13.8,?,.,26.7,.
O=C(/C=C1\NC2(CCCC2)Cc2ccccc21)C(=O)N/N=C/c1ccccc1O,74.3*,43.7*,91.4*,-0.3,7.1,29.2
Cc1ccc(S(=O)(=O)N(C)C[C@@H]2Oc3c(NC(=O)Nc4ccc(F)cc4)cccc3C(=O)N([C@H](C)CO)C[C@@H]2C)cc1,.,.,.,.,-5.1,15.2
CC(=O)C1=C(C)NC(SCC(=O)c2cc(Cl)ccc2Cl)=C(C#N)C1c1ccco1 (stereo unspecified),-129.6,-20.3,81.2*,.,15.0,.
COCC(=O)N(C)C[C@H]1Oc2cc(-c3ccccc3F)ccc2S(=O)(=O)N([C@@H](C)CO)C[C@@H]1C,.,.,.,1.3,1.6,-5.3
COc1ccc(NC(=O)Nc2ccc3c(c2)C(=O)N([C@H](C)CO)C[C@H](C)[C@@H](CN(C)Cc2ccc(Cl)c(Cl)c2)OCCCC[C@@H](C)O3)cc1,.,6.2,27.8,4.7,0.8,74.3*!
C=C1CC(c2ccc(-c3ccccc3)cc2)OC1=O (stereo unspecified),.,.,.,.,49.3,55.1
O=C(NCC[C@H]1CC[C@H](NC(=O)C2CC2)[C@@H](CO)O1)Nc1ccc(C(F)(F)F)cc1,.,.,.,-10.4,-8.4,0.0
Cc1ccc(OCC(=O)Nc2ccc3c(c2)nc(CCN2CCN(C)CC2)n3C)cc1,105.3*,11.9,1.5,-11.2,4.7,1.0
Fc1ccc2[nH]c3c(N4CCN(c5ccccc5)CC4)ncnc3c2c1,7.7,50.2*,88.9*,.,.,.
Cc1cc(C)nc(Nc2nc(C(N)Cc3ccc(Cl)cc3)cs2)n1 (stereo unspecified),.,.,1.3,-7.3,-12.2,-12.3
CS(=O)(=O)N1[C@@H]2Cn3c(cccc3=O)[C@H]1[C@@H](C(=O)NCc1ccccc1)[C@@H]2CO,.,.,.,.,-5.6,.
SMILES,aSyn UTR inh,EBV LMP1 NFkB,Shn3 inh set2,FN deposition inh,EWS-Fli inh,PAX8 reporter
O=C(Nc1ccc(Cl)cc1)Nc1csc([N+](=O)[O-])c1,1.1,.,59.9,-13.2,-2.5,72.3*
Cc1c(C)c2cccnc2c2ncccc12,.,86.3*,82.6,.,.,.
COc1ccc(S(=O)(=O)Nc2ccc3c(c2)C(=O)N([C@H](C)CO)C[C@H](C)[C@H](CN(C)CC2CC2)OCCCC[C@@H](C)O3)cc1,.,.,.,.,-10.6,6.8
COc1ccc(NC(=O)Nc2ccc3c(c2)C(=O)N([C@@H](C)CO)C[C@H](C)[C@@H](CN(C)C(=O)CCC(F)(F)F)OCCCC[C@H](C)O3)cc1,.,.,.,.,-5.9,-7.3
Cc1cc(/C=N/NC(=O)c2c(Br)cnn2C)c(C)n1-c1cccc(Br)c1,32.8,24.3,3.6,1.7,-5.1,77.3*
Cc1ccc(-c2ccnc3c(Cl)c(C)nn23)cc1,68.7*,-7.7,4.5,3.9,-2.5,12.8
O=c1cnnc(N/N=C/c2ccccn2)[nH]1,74.8*,76.0*,95.7*,6.4,45.4,54.4
C[C@@H]1CN([C@H](C)CO)C(=O)c2cccc(NC(=O)Nc3cccc4ccccc34)c2O[C@@H]1CN(C)C(=O)Nc1ccc(C(F)(F)F)cc1,.,.,.,.,-9.2,44.5
C[C@@H]1CCCCO[C@@H](CN(C)S(=O)(=O)c2ccc(F)cc2)[C@H](C)CN([C@H](C)CO)C(=O)c2cc(NC(=O)Nc3ccc(C(F)(F)F)cc3)ccc2O1,.,.,.,-11.7,9.6,72.8*
C[C@H]1CN([C@@H](C)CO)S(=O)(=O)c2ccc(C#Cc3ccc(F)cc3)cc2O[C@@H]1CN(C)C(=O)CN(C)C,.,.,.,-0.4,66.9*,.
CCC1CSC(Nc2ccc(C(=O)/C=C/c3ccc(OC)c(OC)c3)cc2)=N1 (stereo unspecified),-50.8,19.6,87.5*,-7.3,.,5.0
O=C(c1ccncc1)N1C[C@@H]2[C@H](c3ccccc31)[C@@H](CO)N2C(=O)Nc1ccccc1Cl,.,.,.,.,-0.6,-3.7
CC(C)c1ccc(NC(=O)Nc2nc(C(N)COCc3ccccc3)cs2)cc1 (stereo unspecified),.,.,93.1*,4.7,14.9,-5.5
CCc1ccc(OCC(=O)NC(NC(=S)Nc2ccc(Cl)cc2)C(Cl)(Cl)Cl)cc1 (stereo unspecified),-11.3,1.9,86.3*,-0.2,19.3,81.8*
COc1ccc(/C=C2\SC(=S)N(CCCC(=O)N3CCN(C)CC3)C2=O)cc1,-17.7,13.3,-21.6,4.3,4.5,30.0
CN(C)CCCNC(=O)c1ccc(-c2nc(-c3ccc(Cl)cc3)cs2)cc1,117.6*,-20.6,7.8,17.1,.,-5.6
COc1ccc(N2CCN(C(=O)COc3ccccc3)CC2)cc1,1.6,.,.,.,.,.
COc1ccc(C(=O)CC(=O)C(=O)Nc2ccc(C)cc2Cl)cc1,-38.8,6.5,6.9,0.8,29.1,-19.5

# Screening results deposited in PubChem BioAssay by Broad Institute.
